Active and inactive are the calls of the source. The calls are words filed in the database; no cut-off is given here.

Experiment [1] relates to Splenocyte. The experiment is described as follows: In vivo cytotoxicity against C57BL/6 mouse-derived splenocytes loaded with SIINFEKL peptide allografted in immunized C57BL/6J mouse at 10 mg/kg, IM on day 0 and day 28 followed by spleenocytes injection on day 7 and day 35 and measured on day 9 and 37 by flow cytometry. The format is functional, organism-based. (In general: A flow cytometer gives signals particle by particle.)

Experiment [2] concerns Mus musculus. The experiment is described as follows: Immuno-adjuvant activity in C57BL/6J mouse assessed as increase in level of OVA specific Goat Anti-Mouse IgG-HRP antibody at 10 mg/kg, IM co-treated with ovalbumin at 5 mg/kg incubated for 1 hrs measured on day 14 by ELISA. The format is functional, organism-based. Summed up:
(§1)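 Female 8-week C57BL/6J mice (ca. 20 g) given i.m. 200 μg (10 mg/kg) agonist mixed with 100 μg OVA (5 mg/kg, low endotoxin) in DMSO:Tween 80:saline 1:1:8 on day 0. Controls received vehicle or OVA alone; 5–8 mice/group. Serum OVA-specific IgG, IgG1 and IgG2b measured by ELISA on day 14. Mean ± SD; one-way ANOVA with Tukey test.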

In experiment [3] the test system is Mus musculus. Briefly: Immuno-adjuvant activity in C57BL/6J mouse assessed as increase in level of OVA specific Goat Anti-Mouse IgG1-HRP antibody at 10 mg/kg, IM co-treated with ovalbumin at 5 mg/kg incubated for 1 hrs measured on day 14 by ELISA. The format is functional, organism-based. Summed up:
as §1

Experiment [4] deals with Mus musculus. Briefly: Immuno-adjuvant activity in C57BL/6J mouse assessed as increase in level of OVA specific Goat Anti-Mouse IgG2b-HRP antibody at 10 mg/kg, IM co-treated with ovalbumin at 5 mg/kg incubated for 1 hrs measured on day 14 by ELISA. The format is functional, organism-based. A digest of the protocol:
as §1
Background: ELISA stands for enzyme-linked immunosorbent assay.

Experiment [5] concerns Peritoneal macrophage. Briefly: Stimulation of TNF alpha release in TLR4-sufficient wild type C3H/HeOuJ mouse peritoneal macrophage at 500 nM. The format is functional, cell-based. Summed up: (§2)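 Peritoneal macrophages from Tlr4-WT C3H/HeOuJ mice or Tlr4 P712H-mutant C3H/HeJ mice, stimulated with agonist at 500 nM. Released TNF-α measured. LPS run as positive control.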
Experiment [6] has as its system Peritoneal macrophage. The experiment is described as follows: Stimulation of TNF alpha release in TLR4- deficient mutant C3H/HeJ mouse peritoneal macrophage at 500 nM. It counts as functional, cell-based. A digest of the protocol:
as §2

The target in experiment [7] is T1, Toll-like receptor 1/2 (Homo sapiens, UniProt O60603+Q15399). The experiment is described as follows: Agonist activity at TLR1/TLR2 in human THP-1 derived macrophages assessed as stimulation of TNF alpha release measured for 4 hrs by ELISA based assay. It counts as cell-based. Summed up: (§3)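 THP-1 cells differentiated with 100 nM PMA in RPMI/10% FBS for 24 h, washed, then rested 24 h in fresh medium. Seeded at 0.5 × 10⁵ cells/well and exposed to graded compound concentrations for 4 h, with final DMSO held at 0.1%. LPS served as positive control and DMSO as negative control. Supernatant human TNF-α was read by ELISA. EC50 from duplicate means.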
T1 sequence (O60603 whole entry): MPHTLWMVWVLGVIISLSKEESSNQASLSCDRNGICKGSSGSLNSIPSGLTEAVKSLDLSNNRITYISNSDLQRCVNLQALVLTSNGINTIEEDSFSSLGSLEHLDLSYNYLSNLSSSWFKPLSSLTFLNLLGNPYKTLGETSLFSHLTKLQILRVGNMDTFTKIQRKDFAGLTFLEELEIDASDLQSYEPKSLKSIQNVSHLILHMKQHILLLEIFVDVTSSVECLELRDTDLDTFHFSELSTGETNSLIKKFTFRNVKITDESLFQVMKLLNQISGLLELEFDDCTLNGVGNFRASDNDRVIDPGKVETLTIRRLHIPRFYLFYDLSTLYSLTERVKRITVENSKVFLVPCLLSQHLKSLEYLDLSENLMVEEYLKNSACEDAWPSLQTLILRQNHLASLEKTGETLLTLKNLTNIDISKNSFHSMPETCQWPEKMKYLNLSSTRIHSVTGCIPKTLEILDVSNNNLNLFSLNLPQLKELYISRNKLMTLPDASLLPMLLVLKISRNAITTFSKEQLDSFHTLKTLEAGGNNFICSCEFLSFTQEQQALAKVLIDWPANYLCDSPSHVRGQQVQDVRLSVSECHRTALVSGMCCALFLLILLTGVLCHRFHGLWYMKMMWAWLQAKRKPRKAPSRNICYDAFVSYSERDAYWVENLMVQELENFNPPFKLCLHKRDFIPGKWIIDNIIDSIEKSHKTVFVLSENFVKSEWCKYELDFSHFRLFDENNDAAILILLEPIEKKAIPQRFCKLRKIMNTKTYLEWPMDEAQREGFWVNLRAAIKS
T1 sequence (Q15399 whole entry): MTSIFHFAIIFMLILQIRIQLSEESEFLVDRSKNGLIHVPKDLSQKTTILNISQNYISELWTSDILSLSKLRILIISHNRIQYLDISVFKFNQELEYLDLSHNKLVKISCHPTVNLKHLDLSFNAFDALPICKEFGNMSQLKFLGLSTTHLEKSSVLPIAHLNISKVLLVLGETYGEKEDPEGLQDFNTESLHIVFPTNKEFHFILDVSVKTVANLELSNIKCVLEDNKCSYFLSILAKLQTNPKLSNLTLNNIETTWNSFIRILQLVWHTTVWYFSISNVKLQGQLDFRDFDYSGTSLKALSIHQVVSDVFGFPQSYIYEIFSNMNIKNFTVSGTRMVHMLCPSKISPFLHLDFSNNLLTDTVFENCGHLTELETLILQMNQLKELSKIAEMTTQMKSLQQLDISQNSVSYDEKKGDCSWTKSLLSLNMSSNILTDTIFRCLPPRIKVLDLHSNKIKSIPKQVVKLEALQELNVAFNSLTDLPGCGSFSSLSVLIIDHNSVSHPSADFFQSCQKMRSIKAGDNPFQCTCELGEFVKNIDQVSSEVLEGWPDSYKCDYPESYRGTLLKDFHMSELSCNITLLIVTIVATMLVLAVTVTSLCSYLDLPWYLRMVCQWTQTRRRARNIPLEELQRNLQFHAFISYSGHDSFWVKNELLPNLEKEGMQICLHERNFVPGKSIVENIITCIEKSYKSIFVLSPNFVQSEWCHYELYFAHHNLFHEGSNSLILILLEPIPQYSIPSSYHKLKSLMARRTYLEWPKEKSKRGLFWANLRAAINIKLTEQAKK

Experiment [8] has as its target T1, Toll-like receptor 1/2. Briefly: Agonist activity at TLR1/TLR2 in human THP-1 derived macrophages assessed as stimulation of TNF alpha release measured for 4 hrs by ELISA based assay relative to diprovocim-1. It counts as cell-based. The arrangement: Activity: concentration or dose not given beside the values. The following applies: filed as agonist. Summed up:
as §3

Experiment [9] addresses Toll-like receptor 1/2 (Mus musculus, UniProt Q9EPQ1+Q9QUN7). Briefly: Agonist activity at TLR1/TLR2 in wild type C57BL/6J mouse macrophages assessed as stimulation of TNF alpha release measured for 4 hrs by ELISA based assay. It counts as cell-based, Macrophage. A digest of the protocol: (§4)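 Thioglycolate-elicited peritoneal macrophages from wild type C57BL/6J mice, harvested by PBS lavage 4 d after i.p. 4% thioglycolate. Cultured in DMEM/10% FBS at 37 °C, 5% CO2, seeded at 1 × 10⁵ cells/well and exposed to graded compound concentrations for 4 h, with final DMSO ≤0.5% held constant. LPS served as positive control. Supernatant mouse TNF-α was read by ELISA. EC50 from duplicate means.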

The target of experiment [10] is Toll-like receptor 1/2 (Mus musculus) (UniProt Q9QUN7+Q9EPQ1). The experiment is described as follows: Agonist activity at TLR1/TLR2 in wild type C57BL/6J mouse macrophages assessed as stimulation of TNF alpha release measured for 4 hrs by ELISA based assay relative to diprovocim-1. The format is cell-based. Set-up: Activity: concentration or dose not given beside the values. The conditions noted are these: Macrophage, filed as agonist. Summed up:
as §4

Toll-like receptor 1/2 (Mus musculus, UniProt Q9EPQ1+Q9QUN7), sequence (Q9QUN7 whole entry): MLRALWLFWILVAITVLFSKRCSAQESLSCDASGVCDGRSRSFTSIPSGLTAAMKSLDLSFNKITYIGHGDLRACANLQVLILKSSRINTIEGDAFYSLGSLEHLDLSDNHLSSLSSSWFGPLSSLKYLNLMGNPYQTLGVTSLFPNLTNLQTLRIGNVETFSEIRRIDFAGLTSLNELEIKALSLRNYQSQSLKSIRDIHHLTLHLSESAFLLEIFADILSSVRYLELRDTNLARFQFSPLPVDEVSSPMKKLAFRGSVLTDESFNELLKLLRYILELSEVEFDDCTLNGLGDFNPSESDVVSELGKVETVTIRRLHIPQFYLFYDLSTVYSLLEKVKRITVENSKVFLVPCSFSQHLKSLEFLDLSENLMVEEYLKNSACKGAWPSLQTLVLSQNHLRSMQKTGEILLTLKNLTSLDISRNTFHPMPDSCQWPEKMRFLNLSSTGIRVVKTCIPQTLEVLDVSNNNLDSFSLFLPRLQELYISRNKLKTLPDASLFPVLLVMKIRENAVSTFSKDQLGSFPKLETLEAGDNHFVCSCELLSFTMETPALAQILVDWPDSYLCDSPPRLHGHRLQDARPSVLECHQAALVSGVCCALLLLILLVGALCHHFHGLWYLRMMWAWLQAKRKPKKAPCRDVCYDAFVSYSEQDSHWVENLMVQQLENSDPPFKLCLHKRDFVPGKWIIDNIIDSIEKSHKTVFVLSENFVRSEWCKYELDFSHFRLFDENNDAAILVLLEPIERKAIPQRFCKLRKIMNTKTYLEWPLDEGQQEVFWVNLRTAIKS
Toll-like receptor 1/2 (Mus musculus, UniProt Q9EPQ1+Q9QUN7), sequence (Q9EPQ1 whole entry): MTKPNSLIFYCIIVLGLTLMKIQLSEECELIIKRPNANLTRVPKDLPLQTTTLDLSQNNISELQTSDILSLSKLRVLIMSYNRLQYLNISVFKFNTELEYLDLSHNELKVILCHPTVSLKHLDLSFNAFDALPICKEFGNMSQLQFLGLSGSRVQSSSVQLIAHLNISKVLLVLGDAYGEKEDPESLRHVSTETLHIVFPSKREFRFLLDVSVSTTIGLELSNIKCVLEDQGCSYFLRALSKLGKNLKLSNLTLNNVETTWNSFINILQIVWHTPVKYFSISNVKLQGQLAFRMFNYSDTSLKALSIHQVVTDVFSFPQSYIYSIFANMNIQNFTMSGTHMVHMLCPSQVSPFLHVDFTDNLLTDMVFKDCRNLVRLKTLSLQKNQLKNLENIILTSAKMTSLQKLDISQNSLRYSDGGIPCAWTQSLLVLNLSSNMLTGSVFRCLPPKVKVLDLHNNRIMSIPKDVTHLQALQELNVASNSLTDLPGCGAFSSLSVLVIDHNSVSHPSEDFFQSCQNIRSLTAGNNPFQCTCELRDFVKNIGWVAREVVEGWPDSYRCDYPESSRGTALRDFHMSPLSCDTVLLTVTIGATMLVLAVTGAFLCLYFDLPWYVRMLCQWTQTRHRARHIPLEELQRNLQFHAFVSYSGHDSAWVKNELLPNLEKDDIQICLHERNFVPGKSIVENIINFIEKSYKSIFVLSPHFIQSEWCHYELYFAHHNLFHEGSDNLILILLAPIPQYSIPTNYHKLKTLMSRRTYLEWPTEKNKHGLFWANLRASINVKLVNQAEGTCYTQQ

Regarding `O=C(N[C@H]1C[C@@H]1c1ccccc1)[C@@H]1CN(C(=O)c2ccc(C(=O)N3C[C@@H](C(=O)N[C@H]4C[C@@H]4c4ccccc4)[C@H](C(=O)N[C@H]4C[C@@H]4c4ccccc4)C3)cc2)C[C@H]1C(=O)N[C@H]1C[C@@H]1c1ccccc1`, the outcome in [1], in experiment [2], in experiment [3], in [4], in [5] and in experiment [6] was Active.
The EC50 is the concentration needed to bring the measured effect to its halfway point. As for `CC(C)(C)OC(=O)NCC(=O)OCCCCCCCCCCCCNC(=O)[C@@H]1CN(C(=O)c2ccc(C(=O)N3C[C@@H](C(=O)N[C@H]4C[C@@H]4c4ccccc4)[C@H](C(=O)N[C@H]4C[C@@H]4c4ccccc4)C3)cc2)C[C@H]1C(=O)N[C@H]1C[C@@H]1c1ccccc1`, the EC50 in experiment [7] was found to be 0.14 nM; in experiment [9], 0.75 nM. The values for the Activity in experiment [8] and in experiment [10] were 100% and 550%, respectively. The result in experiment [1], in [2], in experiment [3] and in experiment [4] was Active.

For the origin of these results see ChEMBL document CHEMBL5143728, “Next-Generation Diprovocims with Potent Human and Murine TLR1/TLR2 Agonist Activity That Activate the Innate and Adaptive Immune Response” (J Med Chem, 2022).
